Measurements taken from ChEMBL document CHEMBL1138885, “Further structural exploration of trisubstituted asymmetric pyran derivatives (2S,4R,5R)-2-benzhydryl-5-benzylamino-tetrahydropyran-4-ol and their corresponding disubstituted (3S,6S) pyran derivatives: a proposed pharmacophore model for high-affinity interaction with the dopamine, serotonin, and …” (J Med Chem, 2006).

Assays:
Assay type in all cases: tissue-based
[1] = target: T1, Sodium-dependent dopamine transporter (Rattus norvegicus, UniProt P23977); experiment: Inhibition of [3H]WIN-35428 binding to rat striatum DAT
T1 sequence (P23977 whole entry): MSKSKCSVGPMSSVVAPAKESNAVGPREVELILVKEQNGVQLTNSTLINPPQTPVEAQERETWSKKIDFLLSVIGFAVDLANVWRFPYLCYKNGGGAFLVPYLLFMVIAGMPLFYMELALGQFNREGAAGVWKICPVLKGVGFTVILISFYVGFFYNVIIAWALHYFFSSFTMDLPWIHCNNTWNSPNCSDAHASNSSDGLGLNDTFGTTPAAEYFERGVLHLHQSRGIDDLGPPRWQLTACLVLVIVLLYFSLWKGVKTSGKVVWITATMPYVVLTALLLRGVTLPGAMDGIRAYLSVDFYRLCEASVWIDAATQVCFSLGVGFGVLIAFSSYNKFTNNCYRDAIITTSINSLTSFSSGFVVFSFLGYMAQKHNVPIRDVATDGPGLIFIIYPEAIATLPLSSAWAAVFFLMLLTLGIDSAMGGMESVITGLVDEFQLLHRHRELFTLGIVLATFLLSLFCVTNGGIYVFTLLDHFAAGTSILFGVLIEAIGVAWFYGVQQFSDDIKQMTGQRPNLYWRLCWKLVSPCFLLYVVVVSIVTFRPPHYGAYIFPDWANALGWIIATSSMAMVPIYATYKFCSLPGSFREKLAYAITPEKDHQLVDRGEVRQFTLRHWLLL
Procedure, shortened: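 DAT radioligand binding with nonspecific binding defined by cocaine. Compounds dissolved in DMSO, diluted in 10% (v/v) DMSO, final 0.5% DMSO. At least five concentrations, each in triplicate, spaced evenly around the IC50.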

[2] = target: T1, Sodium-dependent dopamine transporter; experiment: Inhibition of DAT-mediated [3H]DA uptake in rat striatum
Procedure, shortened: (§1)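 [3H]DA, [3H]5-HT or [3H]NE accumulation measured; SERT and NET uptake in rat cerebral cortex. Nonspecific uptake defined with cocaine (DAT), citalopram (SERT) or desipramine (NET). Three to eight independent experiments in triplicate, mean ± SEM.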

[3] = target: Sodium-dependent serotonin transporter (Rattus norvegicus, UniProt P31652); experiment: Inhibition of SERT-mediated [3H]5-HT uptake in rat cerebral cortex; procedure, shortened: as §1
Sequence of Sodium-dependent serotonin transporter (P31652 whole entry): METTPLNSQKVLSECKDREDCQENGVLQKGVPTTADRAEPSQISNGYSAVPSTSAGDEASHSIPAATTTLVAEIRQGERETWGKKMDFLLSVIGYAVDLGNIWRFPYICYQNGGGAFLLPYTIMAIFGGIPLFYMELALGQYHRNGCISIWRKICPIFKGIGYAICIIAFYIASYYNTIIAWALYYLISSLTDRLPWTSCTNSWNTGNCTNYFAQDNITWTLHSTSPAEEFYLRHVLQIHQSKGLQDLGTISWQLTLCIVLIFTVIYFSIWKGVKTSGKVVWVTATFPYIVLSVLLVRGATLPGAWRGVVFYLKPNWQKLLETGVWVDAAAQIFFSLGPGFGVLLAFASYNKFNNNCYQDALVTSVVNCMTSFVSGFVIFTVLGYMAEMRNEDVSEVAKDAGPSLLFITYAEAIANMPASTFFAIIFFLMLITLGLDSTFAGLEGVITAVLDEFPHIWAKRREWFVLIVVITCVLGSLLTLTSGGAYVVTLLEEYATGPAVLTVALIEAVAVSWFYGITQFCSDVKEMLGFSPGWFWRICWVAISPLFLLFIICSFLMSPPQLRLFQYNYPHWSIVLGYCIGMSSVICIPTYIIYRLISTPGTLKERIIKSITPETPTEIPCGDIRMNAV

[4] = target: Norepinephrine transporter (Rattus norvegicus, UniProt Q9WTR4); experiment: Inhibition of NET-mediated [3H]NE uptake in rat cerebral cortex; procedure, shortened: as §1
Sequence of Norepinephrine transporter (Q9WTR4 whole entry): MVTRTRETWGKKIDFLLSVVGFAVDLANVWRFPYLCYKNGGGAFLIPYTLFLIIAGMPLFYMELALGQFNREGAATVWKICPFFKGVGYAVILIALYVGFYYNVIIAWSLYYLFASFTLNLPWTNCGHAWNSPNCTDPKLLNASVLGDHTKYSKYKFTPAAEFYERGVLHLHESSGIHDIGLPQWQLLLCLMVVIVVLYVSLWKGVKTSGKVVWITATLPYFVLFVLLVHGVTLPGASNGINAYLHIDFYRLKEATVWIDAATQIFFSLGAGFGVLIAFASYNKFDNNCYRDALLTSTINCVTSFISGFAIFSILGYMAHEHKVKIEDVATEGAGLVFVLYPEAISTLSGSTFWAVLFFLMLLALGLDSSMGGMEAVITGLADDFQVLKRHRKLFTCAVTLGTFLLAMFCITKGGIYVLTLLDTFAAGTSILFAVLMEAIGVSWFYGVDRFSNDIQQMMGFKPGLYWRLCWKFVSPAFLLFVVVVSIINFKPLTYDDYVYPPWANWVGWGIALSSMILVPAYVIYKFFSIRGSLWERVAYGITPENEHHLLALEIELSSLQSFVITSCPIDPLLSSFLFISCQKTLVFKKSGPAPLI

SMILES | Ki [1] | Ki [2] | Ki [3] | Ki [4]
c1ccc(C(c2ccccc2)[C@@H]2CC[C@H](NCc3ccc4[nH]ccc4c3)CO2)cc1 | 338 nM | 214 nM | 14.5 nM | 6.56 nM
O=[N+]([O-])c1ccc(CN[C@@H]2CC[C@H](C(c3ccccc3)c3ccccc3)OC2)cc1 | 64.6 nM | 59.9 nM | – | –
O[C@@H]1C[C@@H](C(c2ccccc2)c2ccccc2)OC[C@H]1NCc1ccccc1 | 1500 nM | 446 nM | 707 nM | –
Oc1ccc(CN[C@@H]2CC[C@H](C(c3ccccc3)c3ccccc3)OC2)cc1 | 114 nM | 67.4 nM | 187 nM | –
c1ccc(C(c2ccccc2)[C@H]2CC[C@@H](NCc3ccc4[nH]ccc4c3)CO2)cc1 | 467 nM | 142 nM | 11.8 nM | 15.6 nM
Oc1ccc(CN[C@H]2CC[C@@H](C(c3ccccc3)c3ccccc3)OC2)cc1 | 226 nM | 85 nM | 37.7 nM | –

Continued, values first:

Ki [1] | Ki [2] | Ki [3] | Ki [4] | SMILES
399 nM | 184 nM | – | 13.2 nM | O[C@H]1C[C@H](C(c2ccccc2)c2ccccc2)OC[C@@H]1NCc1ccc2[nH]ccc2c1
– | – | – | 10.4 nM | Oc1ccc(CN[C@@H]2CO[C@H](C(c3ccccc3)c3ccccc3)C[C@H]2O)cc1
– | – | – | 94.4 nM | Oc1ccc(CN[C@H]2CO[C@@H](C(c3ccccc3)c3ccccc3)C[C@@H]2O)cc1
38.4 nM | 34.6 nM | – | – | O=[N+]([O-])c1ccc(CN[C@H]2CC[C@@H](C(c3ccccc3)c3ccccc3)OC2)cc1
570 nM | 120 nM | – | 2.13 nM | O[C@@H]1C[C@@H](C(c2ccccc2)c2ccccc2)OC[C@H]1NCc1ccc2[nH]ccc2c1
